Measurements published in ChEMBL document CHEMBL4406856, “Structure based design, synthesis and in vitro antitumour activity of tiazofurin stereoisomers with nitrogen functions at the C-2' or C-3' positions” (Eur J Med Chem, 2019).
The source made the active and inactive calls. The rule behind the calls is not given here.

Tests used:
[1] = tested on: K562; assay: Induction of apoptosis in human K562 cells incubated for 24 hrs by annexin V FITC and propidium iodide staining based flow cytometry relative to control; format: functional; design: concentration or dose not given beside the values
[2] = tested on: K562; assay: Antiproliferative activity against human K562 cells assessed as reduction in cell growth incubated for 72 hrs by MTT assay; format: functional, cell-based; settings: K562, 72 h
In short: (§1)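 Colorimetric MTT assay on human tumour lines K562 (chronic myeloid leukemia), HL-60 (promyelocytic leukemia), Jurkat (T cell leukemia), Raji (Burkitt's lymphoma), HT-29 (colorectal adenocarcinoma), HeLa (cervix adenocarcinoma) and normal lung fibroblast MRC-5; cells exposed to compounds for 72 h.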

[3] = tested on: HL-60; assay: Antiproliferative activity against human HL60 cells assessed as reduction in cell growth incubated for 72 hrs by MTT assay; format: functional, cell-based; settings: HL-60, 72 h
In short: as §1, with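 “h. IC50 taken as concentration giving 50% growth inhibition versus untreated control.” for “h.”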

[4] = tested on: Jurkat; assay: Antiproliferative activity against human Jurkat cells assessed as reduction in cell growth incubated for 72 hrs by MTT assay; format: functional, cell-based
In short: as §1, with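 “h. IC50 taken as concentration giving 50% growth inhibition versus untreated control.” for “h.”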

[5] = tested on: Raji; assay: Antiproliferative activity against human Raji cells assessed as reduction in cell growth incubated for 72 hrs by MTT assay; format: functional, cell-based; in short: as §1
[6] = tested on: HT-29; assay: Antiproliferative activity against human HT-29 cells assessed as reduction in cell growth incubated for 72 hrs by MTT assay; format: functional, cell-based; settings: HT-29, 72 h
In short: as §1, with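 “h. IC50 taken as concentration giving 50% growth inhibition versus untreated control.” for “h.”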

[7] = tested on: HeLa; assay: Antiproliferative activity against human HeLa cells assessed as reduction in cell growth incubated for 72 hrs by MTT assay; format: functional, cell-based
In short: as §1, with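 “h. IC50 taken as concentration giving 50% growth inhibition versus untreated control.” for “h.”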

[8] = tested on: MRC5; assay: Cytotoxicity against human MRC5 cells assessed as reduction in cell viability incubated for 72 hrs by MTT assay; format: cell-based; settings: MRC5, 72 h; in short: as §1
[9] = tested on: K562; assay: Potency index, ratio of tiazofurin IC50 to compound IC50 for cytotoxicity against human K562 cells incubated for 72 hrs by MTT assay; format: functional
[10] = tested on: Jurkat; assay: Potency index, ratio of tiazofurin IC50 to compound IC50 for cytotoxicity against human Jurkat cells incubated for 72 hrs by MTT assay; format: functional
[11] = tested on: HT-29; assay: Potency index, ratio of tiazofurin IC50 to compound IC50 for cytotoxicity against human HT-29 cells incubated for 72 hrs by MTT assay; format: functional
[12] = tested on: HeLa; assay: Potency index, ratio of tiazofurin IC50 to compound IC50 for cytotoxicity against human HeLa cells incubated for 72 hrs by MTT assay; format: functional
[13] = tested on: K562; assay: Potency index, ratio of doxorubicin IC50 to compound IC50 for cytotoxicity against human K562 cells incubated for 72 hrs by MTT assay; format: functional
[14] = tested on: Jurkat; assay: Potency index, ratio of doxorubicin IC50 to compound IC50 for cytotoxicity against human Jurkat cells incubated for 72 hrs by MTT assay; format: functional
[15] = tested on: HT-29; assay: Potency index, ratio of doxorubicin IC50 to compound IC50 for cytotoxicity against human HT-29 cells incubated for 72 hrs by MTT assay; format: functional
[16] = tested on: HeLa; assay: Potency index, ratio of doxorubicin IC50 to compound IC50 for cytotoxicity against human HeLa cells incubated for 72 hrs by MTT assay; format: functional
[17] = tested on: K562; assay: Cell cycle arrest in human K562 cells assessed as accumulation in G2/M phase incubated for 72 hrs by propidium iodide staining based flow cytometry (reference value: 15.45%); format: functional
In short: (§2)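 Exponentially growing K562 cells treated for 24 or 72 h, untreated cells as control; cells stained with propidium iodide and DNA content read by flow cytometry. Phase distribution (subG1, G0/G1, S, G2/M) taken from one-parameter histograms, subG1 scored as hypodiploid, apoptotic cells.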

[18] = tested on: K562; assay: Cell cycle arrest in human K562 cells assessed as accumulation in S phase incubated for 72 hrs by propidium iodide staining based flow cytometry (reference value: 36.05%); format: functional; in short: as §2
[19] = tested on: K562; assay: Cell cycle arrest in human K562 cells assessed as accumulation in G0/G1 phase incubated for 72 hrs by propidium iodide staining based flow cytometry (reference value: 45.43%); format: functional; in short: as §2
[20] = tested on: K562; assay: Cell cycle arrest in human K562 cells assessed as accumulation in SubG1 phase incubated for 72 hrs by propidium iodide staining based flow cytometry (reference value: 3.07%); format: functional; in short: as §2
[21] = tested on: K562; assay: Induction of apoptosis in human K562 cells incubated for 72 hrs by annexin V FITC and propidium iodide staining based flow cytometry relative to control; format: functional; design: concentration or dose not given beside the values
In short: (§3)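 K562 cells treated for 72 h, stained with Annexin V-FITC/propidium iodide and analysed by flow cytometry. Apoptotic, necrotic and live fractions scored as percent of gated cells; specific apoptosis and specific necrosis calculated from these counts.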

[22] = tested on: K562; assay: Induction of necrosis in human K562 cells incubated for 72 hrs by annexin V FITC and propidium iodide staining based flow cytometry relative to control; format: functional; design: concentration or dose not given beside the values; in short: as §3
[23] = tested on: K562; assay: Induction of apoptosis in human K562 cells assessed as Bcl2 level incubated for 72 hrs by Western blot analysis (reference value: 100%); format: functional
In short: (§4)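 K562 cells treated for 72 h; Bcl-2, BAX, caspase 3 precursor (32 kDa), caspase 3 active subunit (18 kDa) and PARP (112 and 85 kDa) measured by Western blot and expressed as % of untreated control.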

[24] = tested on: K562; assay: Induction of apoptosis in human K562 cells assessed as Bax level incubated for 72 hrs by Western blot analysis (reference value: 100%); format: functional; in short: as §4
[25] = tested on: K562; assay: Induction of apoptosis in human K562 cells assessed as 32 kDa Caspase 3 precursor level incubated for 72 hrs by Western blot analysis (reference value: 100%); format: functional; in short: as §4
[26] = tested on: K562; assay: Induction of apoptosis in human K562 cells assessed as 18 kDa Caspase 3 active subunit level incubated for 72 hrs by Western blot analysis (reference value: 100%); format: functional; in short: as §4
[27] = tested on: K562; assay: Induction of apoptosis in human K562 cells assessed as 112 kDa PARP level incubated for 72 hrs by Western blot analysis (reference value: 100%); format: functional; in short: as §4
[28] = tested on: K562; assay: Induction of apoptosis in human K562 cells assessed as 85 kDa PARP level incubated for 72 hrs by Western blot analysis (reference value: 100%); format: functional; in short: as §4
[29] = tested on: K562; assay: Induction of apoptosis in human K562 cells assessed as reduction in cell membrane integrity at cytotoxic IC50 incubated for 72 hrs by acridine orange and ethidium bromide double staining based fluorescence microscopy; format: functional
[30] = tested on: K562; assay: Genotoxicity in human K562 cells assessed as increase in DNA damage at cytotoxic IC50 incubated for 72 hrs by comet assay; format: toxicity, cell-based; settings: k562, 72 h
In short: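 Modified alkaline comet assay: cells set in agarose on slides, electrophoresed horizontally, stained with ethidium bromide and imaged by fluorescence microscopy. 50 comets scored per sample; mean tail moment used as the DNA-damage measure.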

[31] = tested on: K562; assay: Induction of necrosis in human K562 cells incubated for 24 hrs by annexin V FITC and propidium iodide staining based flow cytometry relative to control; format: functional; design: concentration or dose not given beside the values
[32] = tested on: K562; assay: Cell cycle arrest in human K562 cells assessed as accumulation in G2/M phase incubated for 24 hrs by propidium iodide staining based flow cytometry (reference value: 14.29%); format: functional; in short: as §2
[33] = tested on: K562; assay: Cell cycle arrest in human K562 cells assessed as accumulation in S phase incubated for 24 hrs by propidium iodide staining based flow cytometry (reference value: 48.38%); format: functional; in short: as §2
[34] = tested on: K562; assay: Cell cycle arrest in human K562 cells assessed as accumulation in G0/G1 phase incubated for 24 hrs by propidium iodide staining based flow cytometry (reference value: 36.28%); format: functional; in short: as §2
[35] = tested on: K562; assay: Cell cycle arrest in human K562 cells assessed as accumulation in sub-G1 phase incubated for 24 hrs by propidium iodide staining based flow cytometry (reference value: 1.05%); format: functional; in short: as §2
[36] = tested on: K562; assay: Cell cycle arrest in human K562 cells assessed as decrease in cell accumulation at G2/M phase incubated for 72 hrs by propidium iodide staining based flow cytometry relative to tiazofurin; format: functional; in short: as §2

IC50 [2]: 0.035 µM
IC50 [3]: 9.39 µM
IC50 [4]: 0.0036 µM
IC50 [5]: 3.85 µM
IC50 [6]: 0.005 µM
IC50 [7]: 0.012 µM
SMILES: NC(=O)c1csc([C@@H]2O[C@H](CO)[C@H](N)[C@H]2O)n1
Activity [1]: 6.35%
IC50 [8]: > 100 µM
Ratio IC50 [9]: 11 - 318
Ratio IC50 [10]: 11 - 318
Ratio IC50 [11]: 11 - 318
Ratio IC50 [12]: 11 - 318
Ratio IC50 [13]: 5 - 30
Ratio IC50 [14]: 5 - 30
Ratio IC50 [15]: 5 - 30
Ratio IC50 [16]: 5 - 30
Activity [17]: 13.77%
Activity [18]: 32.99%
Activity [19]: 40.45%
Activity [20]: 12.78%
Activity [21]: 34.37%
Activity [22]: 20.43%
Activity [23]: 164.9%
Activity [24]: 240.62%
Activity [25]: 1465.64%
Activity [26]: 172.46%
Activity [27]: 84.76%
Activity [28]: 104.95%
Activity [29]: Active
Activity [30]: Toxic
Activity [31]: -0.99%
Activity [32]: 4.72%
Activity [33]: 35.75%
Activity [34]: 55.65%
Activity [35]: 3.87%
fold change (FC) [36]: 2 - 2.4
